# Screening data as filed in PubChem BioAssay.
# This is a sample that favours compounds with a hit; in the whole collection about 1.9% have one here.
# p-CIP stab down – compounds decreasing mouse p/CIP protein stability; Q05BA5; F442A p/CIP-EGFP cells, EGFP fluorescence, 16 h; decrease of EGFP signal, % at 10 µM; hit rate 0.01% among 290,000;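 active = EGFP signal decrease of at least 30% at 10 µM or well 3 SD below plate mean, unless failing retest; inactive = the rest, including hits failing retest or dose response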
# Target sequence (Q05BA5 1-1403): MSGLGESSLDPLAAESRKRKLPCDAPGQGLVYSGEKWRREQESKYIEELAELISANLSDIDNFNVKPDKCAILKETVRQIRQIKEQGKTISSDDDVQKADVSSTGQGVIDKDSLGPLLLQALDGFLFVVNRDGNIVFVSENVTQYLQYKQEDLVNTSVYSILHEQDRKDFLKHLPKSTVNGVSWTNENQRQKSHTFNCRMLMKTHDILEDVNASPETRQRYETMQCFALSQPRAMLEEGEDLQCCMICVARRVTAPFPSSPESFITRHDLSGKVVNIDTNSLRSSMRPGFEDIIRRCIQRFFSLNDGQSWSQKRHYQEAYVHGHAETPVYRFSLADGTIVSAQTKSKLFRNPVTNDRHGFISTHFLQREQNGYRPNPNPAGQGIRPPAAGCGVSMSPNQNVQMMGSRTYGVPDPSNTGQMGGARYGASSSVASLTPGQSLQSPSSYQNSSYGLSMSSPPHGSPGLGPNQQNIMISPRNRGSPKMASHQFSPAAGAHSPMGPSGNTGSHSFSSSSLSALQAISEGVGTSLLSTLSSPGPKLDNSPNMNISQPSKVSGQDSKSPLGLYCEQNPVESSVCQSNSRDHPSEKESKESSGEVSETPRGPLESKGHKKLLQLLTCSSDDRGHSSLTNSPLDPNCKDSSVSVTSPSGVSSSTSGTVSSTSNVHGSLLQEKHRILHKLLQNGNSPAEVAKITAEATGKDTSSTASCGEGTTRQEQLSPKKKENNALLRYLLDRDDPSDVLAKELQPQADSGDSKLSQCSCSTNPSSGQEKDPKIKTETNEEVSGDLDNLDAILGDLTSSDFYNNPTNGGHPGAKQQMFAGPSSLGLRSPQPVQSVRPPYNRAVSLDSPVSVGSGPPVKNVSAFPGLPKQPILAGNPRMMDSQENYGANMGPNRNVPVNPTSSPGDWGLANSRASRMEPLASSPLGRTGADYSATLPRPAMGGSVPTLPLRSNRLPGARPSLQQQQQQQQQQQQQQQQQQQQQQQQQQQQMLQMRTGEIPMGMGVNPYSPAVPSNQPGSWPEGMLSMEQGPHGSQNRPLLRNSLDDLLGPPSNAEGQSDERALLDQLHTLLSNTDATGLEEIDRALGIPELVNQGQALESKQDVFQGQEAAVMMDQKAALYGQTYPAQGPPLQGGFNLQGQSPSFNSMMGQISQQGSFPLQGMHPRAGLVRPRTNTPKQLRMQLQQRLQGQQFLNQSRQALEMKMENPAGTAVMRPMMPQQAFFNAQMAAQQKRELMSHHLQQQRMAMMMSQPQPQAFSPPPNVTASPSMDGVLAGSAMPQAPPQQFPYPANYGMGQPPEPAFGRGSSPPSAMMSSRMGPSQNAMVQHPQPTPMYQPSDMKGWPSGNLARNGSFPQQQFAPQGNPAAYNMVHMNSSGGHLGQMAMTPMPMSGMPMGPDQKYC
# GPR7 antag – human neuropeptides B/W receptor 1 antagonism; P48145; GPR7-expressing cells, fluorescence antagonist assay; inhibition, % at 4.4 µM; hit rate 1.1% among 290,000; AID 1861; in the data active = inhibition above about 16%, passing the limit was not always enough;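 also: cells stimulated with the agonist NPW; 0% = agonist with vehicle and 100% = vehicle without agonist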
# DNA FID counter-1 – counter-screen for HCV NS3 helicase inhibitors: DNA intercalator displacement | DNA fluorescent intercalator displacement, fluorescence | inhibition, % at 7.9 µM | hit rate 0.17% among 290,000;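 also: 0% = vehicle and 100% = reference compound; higher means more ethidium bromide displaced from hairpin DNA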
# NS3 helicase inh – inhibitors of Hepatitis C virus NS3 helicase | hit rate 0.56% among 290,000 | NS3 helicase DNA unwinding, Cy5 molecular beacon fluorescence | AID 1800 | inhibition, % at 10.9 µM;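 active = inhibition above the mean of all tested compounds plus 3 SD, set per campaign, cut at about 35% in these data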;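 also: 0% = DMSO wells and 100% = thioflavine S control wells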
#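 Assay system: hepatitis C virus NS3 helicase domain fragment enzyme. Also added: annealed dual-labelled DNA beacon duplex, ATP-started. Timing: 1 h reaction at 25 °C, ATP-initiated. Technique: Cy5 fluorescence at 0 and 60 min, beacon hairpin quenching. Evaluation: % inhibition of unwinding. Replication: one well per compound.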
# core dimer inh – HCV core protein dimerization inhibition | TR-FRET GST/Flag-core106 dimerization, 1536-well | inhibition, % at 5 µM | hit rate 0.33% among 300,000;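 active = inhibition above the mean of all tested compounds plus 3 SD, set per screening campaign, cut at about 45% in these data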
#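 System: GST/Flag-tagged HCV core106 proteins. Incubation: compound-protein-antibody incubation 4 h at 22.5 °C. Technique: HTRF with 340 nm excitation, 617/671 nm emission. Medium: KF-containing HEPES buffer, pH 7.45, DTT, CHAPS, BSA. Read-out: inhibition (%) from 671 over 617 nm ratio. Also added: Eu(K)-anti-GST 90 ng/mL plus XL665-anti-Flag 1 µg/mL.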
# NS3 hel confirm – confirmation of Hepatitis C virus NS3 helicase inhibitors; shares compounds with NS3 helicase inh; NS3 helicase DNA unwinding, Cy5 molecular beacon fluorescence; hit rate 31% among 1,600; inhibition, % at 10.9 µM; AID 1943;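 active = inhibition above the mean of all tested compounds plus 3 SD, cutoff set per campaign, cut at about 36% in these data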
# DNA FID counter-2 – displaces DNA intercalator in HCV helicase counter-screen | shares compounds with NS3 helicase inh | DNA fluorescent intercalator displacement, fluorescence | inhibition, % at 7.9 µM | hit rate 4% among 1,600;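 also: 0% = vehicle and 100% = reference compound; higher means more displacement of ethidium bromide from the DNA hairpin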
# DNA FID DR – displaces fluorescent intercalator from DNA, HCV helicase counter-screen; shares compounds with NS3 helicase inh; fluorescent intercalator displacement from DNA, fluorescence; IC50, µM; 120 tested, under 10 active; AID 2172; call rule not given here
# * hit, by the source's call; nt = no result shown. Rule as the data show it, unless noted: active = inhibition above about 37%; inactive = the rest.
SMILES,p-CIP stab down,GPR7 antag,DNA FID counter-1,NS3 helicase inh,core dimer inh,NS3 hel confirm,DNA FID counter-2,others
CCOC(=O)C1(Cc2ccccc2)CCN(Cc2cccc(OC)c2O)CC1,2,-7,8,0,0,nt,nt,
N=C1/C(=C/c2ccc(-c3cccc(C(=O)O)c3)o2)C(=O)N=C2SC=C(c3ccccc3)N12,-1,-6,-13,21,13,nt,nt,
CC1(C)C(=O)Nc2ccccc2N1C(=O)Cn1ncc(Cl)c(Cl)c1=O,-27,-17,-13,47*,24,2,7,
CCOc1ccc(/C=C2\SC(=S)NC2=O)cc1OC,-1,-20,-13,35,2,nt,nt,
COCCN(C(=O)c1csnn1)C(C(=O)NC1CCCCC1)c1ccc(C)cc1 (configuration not stated),-11,-6,-35,4,-5,nt,nt,
Cc1ccc(C)c(-n2ccnc2SCC(=O)O)c1,2,-7,-2,-5,-3,nt,nt,
Cn1cccc1CC(=O)NNC(=S)Nc1ccc(F)cc1,-8,-6,-17,36*,-5,-17,1,
C#CCOCCOCCOCCNc1nc(N2CCOCC2)nc(N2CCN(C(=O)[C@H](CCCCN)n3cc([C@@H](N)CC(C)C)nn3)CC2)n1,-8,-19,34,-13,4,nt,nt,
CCN1C(=O)[C@H]2[C@@H](c3ccc(-c4cccc(Cl)c4)cc3)N[C@@](C)(C(=O)OC)[C@H]2C1=O,nt,nt,nt,nt,9,nt,nt,
O=C(COC(=O)c1cccs1)NCc1ccco1,-6,nt,nt,nt,6,nt,nt,
CCn1c2c(c(=N)c3c1CCC3)CCC2,-10,-11,3,-7,-9,nt,nt,
CCN(CC)S(=O)(=O)c1ccc(N2CCCCC2)c(NC(=O)/C=C/c2ccc(OC)c(OC)c2)c1,-6,-17,-17,-23,8,nt,nt,
O=c1c(C(c2ccc(Cl)cc2)c2c(O)nc3n(c2=O)CCS3)c(O)nc2n1CCS2,-30,7,-5,47*,1,23,2,
Cc1ccc(S(=O)(=O)CC(=O)Nc2cc(C)on2)cc1,-14,-14,-4,4,-4,nt,nt,
CCN(CC)c1ccc(N=Cc2c(C)[nH]c3ccccc23)cc1,-4,-13,3,38*,-15,28,39*,
CCOc1ccccc1OCCCOc1ccc([N+](=O)[O-])cc1Cl,20,-11,-5,-5,-10,nt,nt,
CC(C)c1ccc(O)c(NC(=S)NC(=O)CCc2ccccc2)c1,-3,3,-14,-6,0,nt,nt,
Cc1cc(N=Nc2ccccc2C(=O)O)c(C)c(C)c1O,-18,-5,-14,49*,0,66*,2,
CC1=NN(C(N)=S)C(=O)C1N=Nc1ccc(C)c(Br)c1 (configuration not stated),10,-5,-20,40*,-15,-19,13,
O=C(Nc1nc2c(Cl)c(Cl)ccc2s1)C1CC1,12,11,-20,41*,-6,2,-12,
Cc1ccc(C(=O)Nc2cc3[nH]c(=O)oc3cc2C)cc1,0,-4,-8,2,1,nt,nt,
CCCCCOC(=O)c1[nH]c2c(c1C)C(=O)CC(c1ccco1)C2 (configuration not stated),-10,-9,-37,41*,17,17,0,
N=C1/C(=C\c2ccc(OC(=O)c3ccccc3Cl)cc2)C(=O)N=C2SC(N3CCOCC3)=NN12,-5,6,-42,16,20,nt,nt,
COc1cccc(/C=N/NC(=O)c2ccc(COc3ccc(Cl)cc3Cl)o2)c1,-13,2,2,-1,7,nt,nt,
COc1cccc(C2C(C(=O)c3cc4ccccc4o3)=C(O)C(=O)N2c2cc(C)on2)c1 (configuration not stated),-8,4,-42,41*,-1,105*,5,
SMILES,p-CIP stab down,GPR7 antag,DNA FID counter-1,NS3 helicase inh,core dimer inh,NS3 hel confirm,DNA FID counter-2,others
CCN(CC)S(=O)(=O)c1cc(OC)ccc1N=Nc1ccc(O)c2ncccc12,-7,-9,-24,50*,nt,68*,-3,
COc1ccc(NC(=O)CN2CCN(CC(=O)Nc3ccc(F)cc3)CC2)c(OC)c1,-3,-5,-21,6,5,nt,nt,
CCOC(=O)c1ccc(NS(=O)(=O)c2c(C)nc3sccn3c2=O)cc1,-15,-5,-19,2,1,nt,nt,
COCCn1c(C)cc(C(=O)COC(=O)c2ccccc2Br)c1C,-5,11,-20,-6,7,nt,nt,
COc1nc(-c2ccc(C)cc2)ccc1-c1noc(-c2ccco2)n1,-8,-6,-2,40*,6,-3,-3,
CC(=O)Oc1cc2c3c(c1)/C(=C1/SC(=S)NC1=O)C(=O)N3C(C)(C)C=C2C,-28,-6,-9,53*,9,80*,28,
O=C(COc1ccc2ccccc2c1)N[C@@H](C(=O)O)c1ccc(O)cc1,-16,22,-21,43*,-7,-29,-4,
COc1ccc(CN(Cc2cccn2C)C(=O)c2cc3cc(OC)ccc3[nH]2)cc1,-5,-2,-23,-1,19,nt,nt,
Cc1ccc(-c2nn3c(C)nnc3s2)cc1NC(=O)c1ccc(-c2cccc(Cl)c2)o1,-16,3,-34,60*,nt,-8,-27,
Cc1ccc(C(=O)NCC(=O)OC(C)C(=O)NC2CCCCC2C)cc1C (configuration not stated),nt,nt,nt,nt,1,nt,nt,
COc1cccc(/C=C2/C(=O)NN(c3ccc(Br)cc3)C2=O)c1O,5,12,-3,38*,nt,58*,8,
CC(C)(C)c1ccc(S(=O)(=O)/N=C2\C=C(NS(=O)(=O)c3ccccc3)C(=O)c3ccccc32)cc1,-15,-6,25,43*,43,82*,60*,
CC1CCCCN1CC(=O)c1c(N)n(Cc2ccccc2)c(=O)n(C)c1=O (configuration not stated),-24,-3,6,-2,1,nt,nt,
CN(C)S(=O)(=O)c1cccc(-c2nn(-c3ccccc3)cc2/C=C(\C#N)c2nc3ccccc3[nH]2)c1,-3,10,-8,-12,38,nt,nt,
S=C(Nc1ccc(Br)cc1Cl)NN1CCOCC1,-1,0,-2,6,0,nt,nt,
COc1cccc(-n2c(SCc3cc(=O)oc4cc(O)c(O)cc34)nc3ccccc3c2=O)c1,-9,-6,20,86*,8,134*,1,DNA FID DR=>79
O=C(c1cnc(Cl)c(Cl)c1)N1CCC(Cc2ccccc2)CC1,4,0,-26,37*,9,4,-36,
Cc1ccc(-c2csc(NC(=O)c3cccc(C)c3)c2C(=O)O)cc1,nt,nt,nt,nt,11,nt,nt,
CN(C)c1ccc(N2CN=C3SCC(=O)N3C2)cc1,-3,23,7,59*,-38,-6,27,
CC(=O)c1sc2ccccc2c1OC(=O)c1ccco1,-9,-7,-5,45*,-9,4,4,
CC(C)Cn1c(/C=C/c2ccco2)nc2ccccc21,-2,-1,-31,55*,47*,-14,-1,
O=C(COc1ccccc1)Nc1ccc(S(=O)(=O)N2CCCCCC2)cc1,-2,-1,-8,8,4,nt,nt,
